Measured values: ChEMBL document CHEMBL4350961, “Discovery of Pyrrolo[3,2- d]pyrimidin-4-one Derivatives as a New Class of Potent and Cell-Active Inhibitors of P300/CBP-Associated Factor Bromodomain” (J Med Chem, 2019)
Active and inactive are the calls of the source. The rule behind the calls is not given here.

Legend:
[1] = target: Nucleosome-remodeling factor subunit BPTF (Homo sapiens, UniProt Q12830); assay: Binding affinity to human N-terminal His-tagged FALZ assessed as change in melting temperature at 10 uM by SYPRO orange dye-based fluorescence assay
Outline: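 Thermal shift with His-tagged human bromodomain at 2 μM final in 10 mM HEPES pH 7.5, 500 mM NaCl. Compound at 10 μM final with 0.1% DMSO; SYPRO Orange at 1:1000. Equilibrated 3 min at 25 °C, then heated from 25 to 95 °C at 1 °C/min. Melting temperature shift taken from fluorescence; at least duplicate.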

[2] = target: Bromodomain adjacent to zinc finger domain protein 2B (Homo sapiens) (UniProt Q9UIF8); assay: Binding affinity to human partial length BAZ2B (S2054 to S2168 residues) expressed in bacterial expression system at 1 uM by BROMOscan assay
Outline: (§1)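 BROMOscan bromodomain cross-screen run by an outside service, compound at 1 µM against 32 recombinant bromodomains. Binding given as percent of control.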

Peregrin (Homo sapiens) = Peregrin (Homo sapiens) (UniProt P55201); assay: Binding affinity to human partial length BRPF1 (E627 to G740 residues) expressed in bacterial expression system at 1 uM by BROMOscan assay; outline: as §1
[3] = target: Protein polybromo-1 (Homo sapiens) (UniProt Q86U86); assay: Binding affinity to human partial length PBRM1 bromodomain 2 (S178 to E291 residues) expressed in bacterial expression system at 1 uM by BROMOscan assay; outline: as §1
[4] = target: Transcription initiation factor TFIID subunit 1-like (Homo sapiens) (UniProt Q8IZX4); assay: Binding affinity to human partial length TAF1L bromodomain 2 (Q1523 to D1654 residues) expressed in bacterial expression system at 1 uM by BROMOscan assay; outline: as §1
Homo sapiens [5] = species on record: Homo sapiens; assay: Inhibition of recombinant human ARAF Y301D/ Y302D mutant (273 to end residues) at 10 uM using myelin basic protein as substrate measured after 40 mins in presence of [gamma33P]ATP by scintillation counting method
[6] = target: Aurora kinase C (Homo sapiens) (UniProt Q9UQB9); assay: Inhibition of recombinant human AURKC (35 to end residues) at 10 uM using AKRRRLSSLRA as substrate measured after 40 mins in presence of [gamma33P]ATP by scintillation counting method
[7] = target: Dual specificity protein kinase CLK1 (Homo sapiens) (UniProt P49759); assay: Inhibition of recombinant human CLK1 (130 to end residues) at 10 uM using ERMRPRKRQGSVRRRV as substrate measured after 40 mins in presence of [gamma33P]ATP by scintillation counting method
[8] = system: Mast/stem cell growth factor receptor Kit (Homo sapiens), P10721 [D816H]; assay: Inhibition of recombinant human c-Kit D816H mutant (544 to end residues) at 10 uM using GGMEDIYFEFMGGKKK as substrate measured after 40 mins in presence of [gamma33P]ATP by scintillation counting method
Homo sapiens [9] = species on record: Homo sapiens; assay: Inhibition of recombinant human DDR1 V833L mutant (492 to end residues) at 10 uM using KKKSPGEYVNIEFG as substrate measured after 40 mins in presence of [gamma33P]ATP by scintillation counting method
[10] = target: Serine/threonine-protein kinase haspin (Homo sapiens) (UniProt Q8TF76); assay: Inhibition of recombinant human haspin (471 to end residues) at 10 uM using RARTLSFAEPG as substrate measured after 40 mins in presence of [gamma33P]ATP by scintillation counting method
[11] = target: Inhibitor of nuclear factor kappa-B kinase subunit beta (Homo sapiens) (UniProt O14920); assay: Inhibition of recombinant full-length human IKKbeta at 10 uM using peptide substrate measured after 40 mins in presence of [gamma33P]ATP by scintillation counting method
[12] = target: MAP kinase-activated protein kinase 3 (Homo sapiens) (UniProt Q16644); assay: Inhibition of recombinant human MAPKAPK3 (2 to end residues) at 10 uM using KKLNRTLSVA as substrate measured after 40 mins in presence of [gamma33P]ATP by scintillation counting method
[13] = target: Serine/threonine-protein kinase MRCK beta (Homo sapiens) (UniProt Q9Y5S2); assay: Inhibition of recombinant human MRCKbeta (1 to 473 residues) at 10 uM using KKRNRTLTV as substrate measured after 40 mins in presence of [gamma33P]ATP by scintillation counting method
[14] = target: Serine/threonine-protein kinase 26 (Homo sapiens) (UniProt Q9P289); assay: Inhibition of recombinant human MST4 (4 to 304 residues) at 10 uM using RLGRDKYKTLRQIRQ as substrate measured after 40 mins in presence of [gamma33P]ATP by scintillation counting method
Homo sapiens [15] = species on record: Homo sapiens; assay: Inhibition of recombinant full-length human PKBalpha […] mutant at 10 uM using GRPRTSSFAEGKK as substrate measured after 40 mins in presence of [gamma33P]ATP by scintillation counting method
[16] = target: Serine/threonine-protein kinase 32B (Homo sapiens) (UniProt Q9NY57); assay: Inhibition of recombinant full-length human STK32B at 10 uM using casein as substrate measured after 120 mins in presence of [gamma33P]ATP by scintillation counting method
[17] = target: Tyrosine-protein kinase SYK (Homo sapiens) (UniProt P43405); assay: Inhibition of recombinant full-length human Syk at 10 uM using poly(Glu, Tyr) 4:1 as substrate measured after 120 mins in presence of [gamma33P]ATP by scintillation counting method
[18] = target: Serine/threonine-protein kinase TBK1 (Homo sapiens) (UniProt Q9UHD2); assay: Inhibition of recombinant full-length human TBK1 at 10 uM using KRRRALS(p)VASLPGL as substrate measured after 40 mins in presence of [gamma33P]ATP by scintillation counting method
Homo sapiens [19] = species on record: Homo sapiens; assay: Inhibition of recombinant full-length human PI3K p120gamma R459Q mutant at 10 uM using phosphatidylinositol-4, 5-bisphosphate as substrate measured after 40 mins by fluorescence assay
[20] = system: PI3-kinase p110-alpha/p85-alpha (Homo sapiens), P27986+P42336 [E542K]; assay: Inhibition of recombinant full-length human PI3K p110alpha/p85alpha E542K mutant at 10 uM using phosphatidylinositol-4, 5-bisphosphate as substrate measured after 40 mins by fluorescence assay; assay type: protein-complex assay
Homo sapiens [21] = species on record: Homo sapiens; assay: Inhibition of recombinant full-length human PI3K p110alpha/p65alpha (1 to 571 residues) at 10 uM using phosphatidylinositol-4, 5-bisphosphate as substrate measured after 40 mins by HTRF assay
[22] = target: Phosphatidylinositol 3-kinase C2 domain-containing subunit gamma (Homo sapiens) (UniProt O75747); assay: Inhibition of recombinant human PI3KC2gamma (468 to 1203 residues) at 10 uM using phosphatidylinositol as substrate measured after 40 mins by HTRF assay

Chain of Transcription initiation factor TFIID subunit 1-like (Homo sapiens) (Q8IZX4 whole entry, the tested form may be a part): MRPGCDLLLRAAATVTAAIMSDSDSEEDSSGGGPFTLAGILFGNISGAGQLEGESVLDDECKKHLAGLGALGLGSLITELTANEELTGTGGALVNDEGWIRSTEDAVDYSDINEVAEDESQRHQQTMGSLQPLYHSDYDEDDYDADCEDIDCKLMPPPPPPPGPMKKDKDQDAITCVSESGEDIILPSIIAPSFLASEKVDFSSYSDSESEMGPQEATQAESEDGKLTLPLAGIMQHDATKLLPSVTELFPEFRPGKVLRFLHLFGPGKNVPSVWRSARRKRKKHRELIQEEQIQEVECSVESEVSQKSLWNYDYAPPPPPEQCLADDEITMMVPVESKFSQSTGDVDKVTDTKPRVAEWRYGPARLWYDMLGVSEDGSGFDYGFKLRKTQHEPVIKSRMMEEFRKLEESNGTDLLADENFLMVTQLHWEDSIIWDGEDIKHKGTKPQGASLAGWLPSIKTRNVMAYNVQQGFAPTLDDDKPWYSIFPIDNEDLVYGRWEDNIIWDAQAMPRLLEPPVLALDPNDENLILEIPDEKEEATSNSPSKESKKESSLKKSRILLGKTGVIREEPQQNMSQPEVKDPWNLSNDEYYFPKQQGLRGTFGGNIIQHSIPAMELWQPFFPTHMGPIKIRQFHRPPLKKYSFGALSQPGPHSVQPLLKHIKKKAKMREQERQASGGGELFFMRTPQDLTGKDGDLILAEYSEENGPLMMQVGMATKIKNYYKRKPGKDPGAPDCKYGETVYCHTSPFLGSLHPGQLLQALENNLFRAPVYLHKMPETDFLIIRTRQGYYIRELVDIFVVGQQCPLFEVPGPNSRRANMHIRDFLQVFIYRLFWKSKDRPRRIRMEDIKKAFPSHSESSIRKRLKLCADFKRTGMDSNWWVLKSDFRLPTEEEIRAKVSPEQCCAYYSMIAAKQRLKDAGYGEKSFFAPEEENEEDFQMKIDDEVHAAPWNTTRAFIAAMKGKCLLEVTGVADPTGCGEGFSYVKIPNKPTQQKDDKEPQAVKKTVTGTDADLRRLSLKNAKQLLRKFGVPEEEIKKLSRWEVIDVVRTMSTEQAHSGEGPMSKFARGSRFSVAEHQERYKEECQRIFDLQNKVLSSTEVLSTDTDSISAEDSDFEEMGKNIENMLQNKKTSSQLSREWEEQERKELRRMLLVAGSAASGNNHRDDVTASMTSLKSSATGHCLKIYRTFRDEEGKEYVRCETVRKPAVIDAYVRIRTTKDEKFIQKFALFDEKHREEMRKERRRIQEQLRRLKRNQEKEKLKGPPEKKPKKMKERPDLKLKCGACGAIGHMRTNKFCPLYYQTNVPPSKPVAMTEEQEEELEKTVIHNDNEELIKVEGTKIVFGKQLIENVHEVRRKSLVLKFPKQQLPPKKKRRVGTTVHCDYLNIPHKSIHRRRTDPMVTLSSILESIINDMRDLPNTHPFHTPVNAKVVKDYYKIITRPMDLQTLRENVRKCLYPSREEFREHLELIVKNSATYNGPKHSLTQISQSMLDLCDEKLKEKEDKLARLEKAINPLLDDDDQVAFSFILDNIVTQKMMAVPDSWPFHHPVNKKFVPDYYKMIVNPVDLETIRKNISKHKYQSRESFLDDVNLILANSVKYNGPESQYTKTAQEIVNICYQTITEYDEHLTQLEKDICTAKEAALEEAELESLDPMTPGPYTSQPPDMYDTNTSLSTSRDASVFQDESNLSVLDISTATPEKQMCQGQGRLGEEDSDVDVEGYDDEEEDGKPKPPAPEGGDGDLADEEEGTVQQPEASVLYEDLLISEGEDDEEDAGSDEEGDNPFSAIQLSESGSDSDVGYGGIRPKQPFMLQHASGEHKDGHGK
Chain of Protein polybromo-1 (Homo sapiens) (Q86U86 whole entry, the tested form may be a part): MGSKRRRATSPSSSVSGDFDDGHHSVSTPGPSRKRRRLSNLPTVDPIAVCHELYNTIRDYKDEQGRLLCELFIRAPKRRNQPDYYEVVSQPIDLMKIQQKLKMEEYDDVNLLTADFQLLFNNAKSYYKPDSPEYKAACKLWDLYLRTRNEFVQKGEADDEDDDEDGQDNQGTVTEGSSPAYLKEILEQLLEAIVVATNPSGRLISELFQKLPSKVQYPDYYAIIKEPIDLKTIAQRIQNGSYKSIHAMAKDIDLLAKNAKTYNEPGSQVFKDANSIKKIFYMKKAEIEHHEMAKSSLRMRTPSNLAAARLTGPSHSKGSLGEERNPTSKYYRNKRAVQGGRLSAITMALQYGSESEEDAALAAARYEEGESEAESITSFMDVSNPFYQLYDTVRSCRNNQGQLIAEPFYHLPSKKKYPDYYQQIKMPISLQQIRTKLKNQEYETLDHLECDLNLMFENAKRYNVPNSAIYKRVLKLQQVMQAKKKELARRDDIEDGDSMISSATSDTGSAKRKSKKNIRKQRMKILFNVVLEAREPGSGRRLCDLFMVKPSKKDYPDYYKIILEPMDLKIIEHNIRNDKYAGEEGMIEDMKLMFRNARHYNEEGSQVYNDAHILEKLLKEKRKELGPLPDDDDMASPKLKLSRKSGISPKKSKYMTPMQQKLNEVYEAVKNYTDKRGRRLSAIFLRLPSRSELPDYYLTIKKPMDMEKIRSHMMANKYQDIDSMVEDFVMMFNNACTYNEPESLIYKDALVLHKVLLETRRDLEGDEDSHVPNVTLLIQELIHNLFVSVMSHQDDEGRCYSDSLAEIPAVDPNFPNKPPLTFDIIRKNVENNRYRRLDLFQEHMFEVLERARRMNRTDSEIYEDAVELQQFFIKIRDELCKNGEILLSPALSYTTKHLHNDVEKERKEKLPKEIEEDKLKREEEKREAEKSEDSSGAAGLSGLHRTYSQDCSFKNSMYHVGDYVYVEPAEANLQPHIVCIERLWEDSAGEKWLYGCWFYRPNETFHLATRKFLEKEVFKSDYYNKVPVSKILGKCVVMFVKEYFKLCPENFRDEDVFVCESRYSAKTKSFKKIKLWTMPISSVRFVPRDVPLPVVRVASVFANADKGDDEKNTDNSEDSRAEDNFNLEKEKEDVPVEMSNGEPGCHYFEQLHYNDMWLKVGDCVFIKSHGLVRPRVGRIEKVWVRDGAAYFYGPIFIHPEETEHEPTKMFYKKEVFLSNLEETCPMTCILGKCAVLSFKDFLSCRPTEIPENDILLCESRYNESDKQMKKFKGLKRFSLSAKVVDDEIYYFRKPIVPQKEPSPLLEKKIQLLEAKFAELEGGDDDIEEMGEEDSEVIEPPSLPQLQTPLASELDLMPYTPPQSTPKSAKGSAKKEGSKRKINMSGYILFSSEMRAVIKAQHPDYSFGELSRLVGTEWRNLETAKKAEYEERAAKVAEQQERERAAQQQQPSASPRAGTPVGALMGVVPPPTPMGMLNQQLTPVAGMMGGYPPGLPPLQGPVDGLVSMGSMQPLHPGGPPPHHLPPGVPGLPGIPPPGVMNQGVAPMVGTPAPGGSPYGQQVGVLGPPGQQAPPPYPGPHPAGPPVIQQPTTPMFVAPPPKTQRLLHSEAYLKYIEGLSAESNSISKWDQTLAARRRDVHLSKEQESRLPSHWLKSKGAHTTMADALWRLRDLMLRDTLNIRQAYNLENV
Chain of Peregrin (Homo sapiens) (P55201 whole entry, the tested form may be a part): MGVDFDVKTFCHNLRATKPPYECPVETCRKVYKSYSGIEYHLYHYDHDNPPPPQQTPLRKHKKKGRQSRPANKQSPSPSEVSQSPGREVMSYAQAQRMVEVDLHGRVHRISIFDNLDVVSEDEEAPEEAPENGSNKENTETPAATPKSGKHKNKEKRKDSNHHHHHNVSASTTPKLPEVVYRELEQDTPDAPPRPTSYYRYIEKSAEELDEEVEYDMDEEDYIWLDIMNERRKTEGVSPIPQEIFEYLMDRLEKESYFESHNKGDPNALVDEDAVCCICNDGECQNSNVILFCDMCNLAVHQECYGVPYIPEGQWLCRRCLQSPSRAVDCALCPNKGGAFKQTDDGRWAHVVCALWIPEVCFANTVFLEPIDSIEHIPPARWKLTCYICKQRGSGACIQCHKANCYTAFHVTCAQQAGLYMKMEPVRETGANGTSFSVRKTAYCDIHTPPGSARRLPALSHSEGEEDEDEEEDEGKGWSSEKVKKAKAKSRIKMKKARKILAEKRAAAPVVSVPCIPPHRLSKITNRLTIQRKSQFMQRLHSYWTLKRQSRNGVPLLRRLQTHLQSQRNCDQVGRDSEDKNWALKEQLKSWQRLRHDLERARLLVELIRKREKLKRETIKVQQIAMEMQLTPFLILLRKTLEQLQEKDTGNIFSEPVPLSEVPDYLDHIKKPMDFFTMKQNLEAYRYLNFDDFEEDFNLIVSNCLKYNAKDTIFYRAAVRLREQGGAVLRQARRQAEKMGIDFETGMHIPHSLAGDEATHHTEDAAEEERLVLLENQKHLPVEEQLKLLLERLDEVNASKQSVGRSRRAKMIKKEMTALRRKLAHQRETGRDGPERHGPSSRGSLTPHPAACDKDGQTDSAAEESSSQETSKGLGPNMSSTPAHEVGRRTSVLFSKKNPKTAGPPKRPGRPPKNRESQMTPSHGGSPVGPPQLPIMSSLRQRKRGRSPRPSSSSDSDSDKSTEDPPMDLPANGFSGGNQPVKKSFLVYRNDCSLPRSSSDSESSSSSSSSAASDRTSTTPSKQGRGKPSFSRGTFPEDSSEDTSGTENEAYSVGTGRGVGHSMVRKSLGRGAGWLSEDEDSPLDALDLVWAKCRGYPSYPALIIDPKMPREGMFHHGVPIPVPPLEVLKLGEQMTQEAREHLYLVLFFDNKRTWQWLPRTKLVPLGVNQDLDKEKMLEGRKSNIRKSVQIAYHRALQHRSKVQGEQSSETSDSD
Chain of Serine/threonine-protein kinase 26 (Homo sapiens) (Q9P289 2-416 limits assumed): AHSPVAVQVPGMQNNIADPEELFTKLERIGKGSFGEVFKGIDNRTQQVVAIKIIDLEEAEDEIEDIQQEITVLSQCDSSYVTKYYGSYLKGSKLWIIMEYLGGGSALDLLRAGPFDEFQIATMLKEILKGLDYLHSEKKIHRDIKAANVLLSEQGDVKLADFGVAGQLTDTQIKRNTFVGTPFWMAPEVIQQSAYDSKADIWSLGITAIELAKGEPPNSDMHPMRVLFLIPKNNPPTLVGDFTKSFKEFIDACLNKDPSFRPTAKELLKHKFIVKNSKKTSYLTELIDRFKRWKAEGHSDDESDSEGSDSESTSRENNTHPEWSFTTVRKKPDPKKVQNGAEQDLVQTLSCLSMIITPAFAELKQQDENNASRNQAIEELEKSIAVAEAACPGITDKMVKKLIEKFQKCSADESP

## CN1C[C@H](Nc2nc3cc[nH]c3c(=O)n2C)C[C@H](c2ccc3c(c2)OCCO3)C1
[1]
  ΔTm: 5.3 °C
[2]
  Activity: Active
Peregrin (Homo sapiens)
  Activity: Active
[3]
  Activity: inactive
[4]
  Activity: inactive
Homo sapiens [5]
  inhibition: inactive
[6]
  inhibition: inactive
[7]
  inhibition: inactive
[8]
  inhibition: inactive
Homo sapiens [9]
  inhibition: inactive
[10]
  inhibition: inactive
[11]
  inhibition: inactive
[12]
  inhibition: inactive
[13]
  inhibition: inactive
[14]
  inhibition: inactive
Homo sapiens [15]
  inhibition: inactive
[16]
  inhibition: inactive
[17]
  inhibition: inactive
[18]
  inhibition: inactive
Homo sapiens [19]
  inhibition: inactive
[20]
  inhibition: inactive
Homo sapiens [21]
  inhibition: inactive
[22]
  inhibition: inactive
